Measured values taken from ChEMBL document CHEMBL1138089, “Cell permeation of a Trypanosoma brucei aldolase inhibitor: evaluation of different enzyme-labile phosphate protecting groups” (Bioorg Med Chem Lett, 2006).

Experiments:
[1] = tested on: Plasmodium falciparum; assay: Inhibitory activity against Plasmodium falciparum; assay type: functional, organism-based
[2] = tested on: Trypanosoma brucei; assay: Inhibitory activity against Trypanosoma brucei; assay type: functional, organism-based
Outline: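 Parasites cultured free in serum-containing medium without macrophages; prodrugs tested in vitro against the cultures.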

[3] = tested on: Leishmania infantum; assay: Inhibitory activity against Leishmania […]; assay type: functional, organism-based
Outline: (§1)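 Parasites grown inside host macrophages in serum-containing medium, so compounds must cross the macrophage and parasite membranes; tested in vitro.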

[4] = tested on: Trypanosoma cruzi; assay: Inhibitory activity against Trypanosoma cruzi; assay type: functional, organism-based; outline: as §1
[5] = tested on: MRC5; assay: Cytotoxicity against human MRC5 cells; assay type: functional, cell-based

SMILES: CC(=O)OCCSSCCOP(=O)(OCCSSCCOC(C)=O)Oc1ccc(O)c(C=O)c1
- IC50 [1]: > 50 µM
- IC50 [2]: > 50 µM
- IC50 [3]: > 50 µM
- IC50 [4]: > 50 µM
- IC50 [5]: > 50 µM

SMILES: CC(C)(C)C(=O)SCCOP(=O)(OCCSC(=O)C(C)(C)C)Oc1ccc(O)c(C=O)c1
- IC50 [1]: 12 µM
- IC50 [2]: 16 µM
- IC50 [3]: 25 µM
- IC50 [4]: 15 µM
- IC50 [5]: 6 µM

SMILES: CC(C)(C)C(=O)OCOP(=O)(OCOC(=O)C(C)(C)C)Oc1ccc(O)c(C=O)c1
- IC50 [1]: > 50 µM
- IC50 [2]: 20 µM
- IC50 [3]: > 50 µM
- IC50 [4]: > 50 µM
- IC50 [5]: > 50 µM

SMILES: CC(=O)Oc1ccccc1CCC(=O)OCOP(=O)(OCOC(=O)CCc1ccccc1OC(C)=O)Oc1ccc(O)c(C=O)c1
- IC50 [1]: > 50 µM
- IC50 [2]: > 50 µM
- IC50 [3]: > 50 µM
- IC50 [4]: > 50 µM
- IC50 [5]: > 50 µM

SMILES: O=Cc1cc(OP(=O)(O)O)ccc1O
- IC50 [1]: > 50 µM
- IC50 [2]: > 50 µM
- IC50 [3]: > 50 µM
- IC50 [4]: > 50 µM
- IC50 [5]: > 50 µM
